Measured values: article PMC4545412 (Planta medica, 2015)
Where two headings read alike, the source gives them in different places.

Tests used:
[1] = test system: Plasmodium falciparum Dd2; assay: Antimalarial bioassay, 72 h parasite growth assay; format: cell-based; details: DD2, read-out: P. falciparum IC50
Outline: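 72 h growth assay of test compounds on the drug-resistant Dd2 strain of Plasmodium falciparum, following an earlier protocol with minor modifications. Artemisinin was the positive control.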

[2] = test system: human colon cancer (HT-29) cell line; assay: Cytotoxicity assay against HT-29 human colon cancer cells; details: for HT-29 ED50: HT-29 human colon cancer cells, > 20 µM considered inactive
NF-κB p65 subunit = NF-κB p65 subunit (Homo sapiens, UniProt Q04206); assay: Enzyme-based ELISA NF-κB; format: biochemical
[3] = test system: human colon cancer (HT-29) cell line
[4] = test system: Candida albicans (ATCC 18804); assay: Antifungal bioassay, growth of the pathogenic yeast; format: cell-based; details: ATCC18804, read-out: growth inhibition of C. albicans cells
P. falciparum strain 3D7 = details: read-out: IC50, in vitro antimalarial activity; cited from earlier work
Plasmodium falciparum = details: cited from earlier work
[5] = read-out: NF-κB (p65) IC50, enzyme-based ELISA, > 20 µM considered inactive

NF-κB p65 subunit, sequence (Q04206 whole entry): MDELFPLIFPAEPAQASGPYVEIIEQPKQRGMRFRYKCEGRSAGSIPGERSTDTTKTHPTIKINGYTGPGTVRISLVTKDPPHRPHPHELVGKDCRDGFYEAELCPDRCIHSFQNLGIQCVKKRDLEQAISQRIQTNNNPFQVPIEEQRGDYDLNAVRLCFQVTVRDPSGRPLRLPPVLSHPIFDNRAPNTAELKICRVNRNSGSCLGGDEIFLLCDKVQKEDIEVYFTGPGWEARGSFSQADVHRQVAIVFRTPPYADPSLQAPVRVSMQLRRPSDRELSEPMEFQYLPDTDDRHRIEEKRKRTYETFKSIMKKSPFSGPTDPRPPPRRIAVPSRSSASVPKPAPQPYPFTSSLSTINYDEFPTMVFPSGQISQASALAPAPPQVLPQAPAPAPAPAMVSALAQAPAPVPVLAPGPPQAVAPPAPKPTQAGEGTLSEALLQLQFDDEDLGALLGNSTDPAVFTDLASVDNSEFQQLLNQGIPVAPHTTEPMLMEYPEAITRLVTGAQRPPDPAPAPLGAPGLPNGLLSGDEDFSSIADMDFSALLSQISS

Row | Compound | HT-29 ED50 [2] | IC50 (NF-κB p65 subunit; [5]) | further results
1 | C[C@@H]1CC[C@H]2[C@@H](C)C(=O)O[C@@H]3O[C@@]4(C)CC[C@@H]1[C@]32OO4 [Artemisinin, reference compound] |  |  | IC50 [1]: 0.0007 µM
2 | C=C(C)C1CCC2(CO)CCC3(C)C(CCC4C5(C)CCC(OC(=O)/C=C/c6ccc(O)cc6)C(C)(CO)C5CCC43C)C12 (stereo not drawn) [Compound 1, 3-O-(E)-p-coumaroyl-23-hydroxybetulin] | > 20 µM | > 20 µM | 
3 | C=C(C)C1CCC2(CO)CCC3(C)C(CCC4C5(C)CCC(OC(=O)/C=C/c6ccc(O)cc6)C(C)(CO)C5CCC43C)C12 (stereo not drawn) [Compound 2, 3-O-(E)-p-coumaroyl-23-hydroxy-3-epi-betulin] | 13.2 µM | > 20 µM | cytotoxic effect against HT-29 cells (in words) ([2]; HT-29 cells): marginal cytotoxic effects
4 | C=C(C)C1CCC2(CO)CCC3(C)C(CCC4C5(C)CCC(OC(=O)/C=C\c6ccc(O)cc6)C(C)(CO)C5CCC43C)C12 (stereo not drawn) [Compound 3, 3-O-(Z)-p-coumaroyl-23-hydroxy-3-epi-betulin] | 3.3 µM | > 20 µM | 
5 | C=C(C)C1CCC2(CO)CCC3(C)C(CCC4C5(C)CCC(O)C(C)(COC(=O)/C=C/c6ccc(O)cc6)C5CCC43C)C12 (stereo not drawn) [Compound 4, 23-O-(E)-p-coumaroyl-23-hydroxybetulin] | > 20 µM | > 20 µM | 
6 | C=C(C)C1CCC2(CO)CCC3(C)C(CCC4C5(C)CCC(O)C(C)(COC(=O)/C=C\c6ccc(O)cc6)C5CCC43C)C12 (stereo not drawn) [Compound 5, 23-O-(Z)-p-coumaroyl-23-hydroxybetulin] | 18.4 µM | > 20 µM | cytotoxic effect against HT-29 cells (in words) [3]: marginal cytotoxic effects
7 | C=C(C)[C@@H]1CC[C@]2(CO)CC[C@]3(C)[C@H](CC[C@@H]4[C@@]5(C)CC[C@H](O)C(C)(C)[C@@H]5CC[C@]43C)[C@@H]12 [Compound 6, betulin] | > 20 µM |  | IC50 [1]: > 10 µM; IC50 (NF-κB p65 subunit): > 20 µM
8 | C=C(C)[C@@H]1CC[C@]2(COC(C)=O)CC[C@]3(C)[C@H](CC[C@@H]4[C@@]5(C)CC[C@H](OC(C)=O)C(C)(C)[C@@H]5CC[C@]43C)[C@@H]12 [Compound 8, 3,28-O-diacetylbetulin] | > 20 µM | > 20 µM | 
9 | C=C(C)[C@@H]1CC[C@]2(CO)CC[C@]3(C)[C@H](CC[C@@H]4[C@@]5(C)CC[C@H](O)[C@@](C)(CO)[C@@H]5CC[C@]43C)[C@@H]12 [Compound 9, 23-hydroxybetulin] | > 20 µM | 4 µM | 
10 | CC(=O)O[C@H]1C(=O)[C@@]2(C)[C@H]([C@H](OC(=O)c3ccccc3)[C@]3(O)C[C@H](OC(=O)[C@H](O)[C@@H](NC(=O)c4ccccc4)c4ccccc4)C(C)=C1C3(C)C)[C@]1(OC(C)=O)CO[C@@H]1C[C@@H]2O [Paclitaxel, reference compound] | 0.001 µM |  | 
11 | C[C@@H]1[C@H](O)[C@@H](C)/C=C/C=C/C=C/C=C/C=C/C=C/C=C/[C@H](O[C@@H]2O[C@H](C)[C@@H](O)[C@H](N)[C@@H]2O)C[C@@H]2O[C@](O)(C[C@@H](O)C[C@@H](O)[C@H](O)CC[C@@H](O)C[C@@H](O)CC(=O)O[C@H]1C)C[C@H](O)[C@H]2C(=O)O [amphotericin B] |  |  | inhibition at 200 µg/mL [4]: 100%
12 | C=C(C)[C@@H]1CC[C@]2(C(=O)OC)CC[C@]3(C)[C@H](CC[C@@H]4[C@@]5(C)CC[C@H](O)C(C)(C)[C@@H]5CC[C@]43C)[C@@H]12 [its methylate] |  |  | IC50 (P. falciparum strain 3D7): 7 µM
13 | N-3-benzoyldihydrocyclomicrophylline F [Compound 7] | 1.9 µM | > 20 µM | 
14 | O-tigloylcyclovirobuxeine-B |  |  | IC50, in vitro antiplasmodial activity (Plasmodium falciparum): 0.46 µg/mL; IC50 (Plasmodium falciparum; read-out: IC50, in vitro antiplasmodial activity): 0.92 µM
